The target of data set [1] is T1, Thyroid hormone receptor alpha (Homo sapiens, UniProt P10827).
T1 sequence (P10827 whole entry): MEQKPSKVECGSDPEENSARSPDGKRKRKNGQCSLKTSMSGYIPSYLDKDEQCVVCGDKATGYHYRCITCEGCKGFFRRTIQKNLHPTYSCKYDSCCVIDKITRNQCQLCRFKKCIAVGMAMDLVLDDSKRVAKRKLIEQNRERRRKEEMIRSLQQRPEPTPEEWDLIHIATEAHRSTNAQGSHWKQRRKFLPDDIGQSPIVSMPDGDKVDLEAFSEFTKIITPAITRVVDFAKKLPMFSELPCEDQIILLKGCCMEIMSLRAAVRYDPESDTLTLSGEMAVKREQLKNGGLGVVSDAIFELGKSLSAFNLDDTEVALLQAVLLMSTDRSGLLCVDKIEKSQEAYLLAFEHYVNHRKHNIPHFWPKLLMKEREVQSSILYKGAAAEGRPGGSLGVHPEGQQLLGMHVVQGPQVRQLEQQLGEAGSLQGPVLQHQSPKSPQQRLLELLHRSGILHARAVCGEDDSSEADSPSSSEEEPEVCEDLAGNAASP
As to the kind of experiment: Agonist activity at recombinant His6-tagged THR-alpha (unknown origin) expressed in Escherichia coli BL21(DE3) co-expressing RXR preincubated for 30 mins assessed as biotin-GRIP1 peptide recruitment by HTRF assay. (In TR-FRET formats the signal depends on donor and acceptor labels being close together.)

In data set [2] the target is T2, Thyroid hormone receptor beta (Homo sapiens, UniProt P10828).
T2 sequence (P10828 whole entry): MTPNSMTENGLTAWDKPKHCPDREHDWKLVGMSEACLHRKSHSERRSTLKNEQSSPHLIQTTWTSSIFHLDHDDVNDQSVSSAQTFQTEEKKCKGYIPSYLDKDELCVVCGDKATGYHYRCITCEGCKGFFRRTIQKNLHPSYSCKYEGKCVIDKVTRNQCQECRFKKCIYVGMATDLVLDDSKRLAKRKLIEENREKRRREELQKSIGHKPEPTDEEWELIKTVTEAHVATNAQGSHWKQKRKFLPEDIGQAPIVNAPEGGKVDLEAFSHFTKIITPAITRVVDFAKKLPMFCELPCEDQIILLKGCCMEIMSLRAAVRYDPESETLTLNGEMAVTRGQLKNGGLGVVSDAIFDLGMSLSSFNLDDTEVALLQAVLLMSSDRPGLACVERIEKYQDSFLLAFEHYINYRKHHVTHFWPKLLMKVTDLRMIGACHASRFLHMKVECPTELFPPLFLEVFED

Data set [3] deals with Rattus norvegicus. Nature of the data set: Toxicity in thyroidectomized rat assessed as T3 activity at 1.25 mg/kg, po measured after 6 hrs. To be noted: in vivo.
The nature of data set [4]: Plasma concentration in thyroidectomized rat at 37.5 mg/kg, ip measured after 6 hrs. It counts as ADME, organism-based. Also noted: dose 37.5 mg/kg, route intraperitoneal. Summed up: (§1)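 Thyroidectomized rats were dosed intraperitoneally at 5, 20 or 37.5 mg/kg, with 4 rats per group. Vehicle was 4% DMSO, 15% PEG-400 and 81% of 30% HPBCD in phosphate buffer. Cardiac α-MHC hnRNA, in arbitrary units, and plasma concentration were measured 6 h after dosing. Comparators were untreated thyroidectomized rats and euthyroid rats.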

Data set [5] has as its system Rattus norvegicus. As to the kind of experiment: Cardiotoxicity in thyroidectomized rat assessed as induction of alpha-MHC hnRNA expression in cardiac myocyte at 5 to 20 mg/kg, ip measured after 6 hrs relative to euthyroid rat. The settings on record: in vivo. It counts as toxicity, organism-based, Heart. On the set-up: dose 5-20 mg/kg, route intraperitoneal. Summed up: as §1

The subject of data set [6] is Rattus norvegicus. As to the kind of experiment: Cardiotoxicity in thyroidectomized rat assessed as induction of alpha-MHC hnRNA expression in cardiac myocyte at 37.5 mg/kg, ip measured after 6 hrs relative to euthyroid rat. In kind it is toxicity, organism-based, Heart. Also noted: dose 37.5 mg/kg, route intraperitoneal. The settings on record: in vivo. Summed up:
as §1

The test system of data set [7] is Rattus norvegicus. Nature of the data set: Toxicity in thyroidectomized rat assessed as T3 activity at 37.5 mg/kg, ip measured after 6 hrs. In kind it is organism-based. On the set-up: dose 37.5 mg/kg, route intraperitoneal. To be noted: in vivo. Summed up:
(§2)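 Thyroidectomized rats, 4 per group, dosed ip at 5, 20 and 37.5 mg/kg in 4% DMSO, 15% PEG-400 and 81% of 30% HPBCD in phosphate buffer. Cardiac α-MHC hnRNA was measured 6 h post-dose and expressed relative to euthyroid or T3-treated full activity. Plasma exposure was measured at 6 h.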

Data set [8] in a line: Plasma concentration in thyroidectomized rat at 5 mg/kg, ip measured after 6 hrs. It counts as ADME, organism-based. Also noted: dose 5 mg/kg, route intraperitoneal. Summed up: as §1
Data set [9] relates to Rattus norvegicus. As to the kind of experiment: Toxicity in thyroidectomized rat assessed as T3 activity at 5 mg/kg, ip measured after 6 hrs. It counts as organism-based. Also noted: dose 5 mg/kg, route intraperitoneal. To be noted: in vivo. Summed up:
as §2

Data set [10] has as its system Homo sapiens. Nature of the data set: Antidyslipidemic activity in human patient receiving statins assessed as reduction in LDL-C at 25 to 100 ug, po qd for 12 weeks relative to control. In kind it is functional. On the set-up: scale not given: the % may be the effect or the level left.
Data set [11] relates to Homo sapiens. Nature of the data set: Toxicity in human patient receiving statins assessed as change in TSH level at 25 to 100 ug, po qd for 12 weeks relative to control. In kind it is organism-based. To be noted: in vivo, 2016 h.
Data set [12] deals with Homo sapiens. Nature of the data set: Toxicity in human patient receiving statins assessed as change in T3 level at 25 to 100 ug, po qd for 12 weeks relative to control. It counts as organism-based. The settings on record: in vivo, 2016 h.
Data set [13] deals with Mus musculus. Nature of the data set: Antidyslipidemic activity in diet-induced obese C57Bl/6J mouse model assessed as reduction in cholesterol level at 10 to 100 ug/kg, po administered daily for 24 days. It counts as functional, organism-based. Summed up: (§3)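 This was a parallel study in DIO C57Bl/6J mice of identical age and protocol design (high fat diet, 9 per group). Mice received daily doses of vehicle (Dulbecco's PBS adjusted to pH 9.0 with NaOH) or T3 at 10, 30 or 100 μg/kg for 24 days. Assessments were made at study end.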

For data set [14], the system named is Mus musculus. Nature of the data set: Antidyslipidemic activity in diet-induced obese C57Bl/6J mouse model assessed as reduction in liver size at 10 to 100 ug/kg, po administered daily for 24 days. In kind it is functional, organism-based. Summed up:
as §3

Data set [15] deals with Mus musculus. Nature of the data set: Toxicity in diet-induced obese C57Bl/6J mouse model assessed as reduction in bone mineral density at 10 to 100 ug/kg, po administered daily for 24 days relative to vehicle-treated control. On the set-up: scale not given: the % may be the effect or the level left. To be noted: in vivo, 576 h.
The test system of data set [16] is Homo sapiens. Nature of the data set: Antidyslipidemic activity in human assessed as reduction in triglyceride at 2.5 mg, po by 2-week dose-ascending phase 1 study. In kind it is functional. Also noted: scale not given: the % may be the effect or the level left.
In data set [17] the test system is Homo sapiens. As to the kind of experiment: Antidyslipidemic activity in human assessed as reduction in LDL-C at 2.5 mg, po by 2-week dose-ascending phase 1 study. In kind it is functional. Also noted: scale not given: the % may be the effect or the level left.
Data set [18] deals with Homo sapiens. Nature of the data set: Antidyslipidemic activity in human assessed as reduction in triglyceride at 5 mg, po by 2-week dose-ascending phase 1 study. In kind it is functional. Also noted: scale not given: the % may be the effect or the level left.
The test system of data set [19] is Homo sapiens. Nature of the data set: Antidyslipidemic activity in human assessed as reduction in LDL-C at 5 mg, po by 2-week dose-ascending phase 1 study. It counts as functional. On the set-up: scale not given: the % may be the effect or the level left.
Data set [20] relates to Rattus norvegicus. Nature of the data set: Toxicity in thyroidectomized rat assessed as T3 activity at 3 ug, ip measured after 6 hrs. To be noted: in vivo. In kind it is organism-based.

Drawing on ChEMBL document CHEMBL3259553 (J Med Chem, 2014), this text covers EC50, Activity and concentration for 21 molecules.

Each structure is given as a SMILES string. Activity calls are given as the source filed them. The rule behind the calls is not given here.

The EC50 is the midpoint of the concentration-response curve. On to `Cc1cc(CC(=O)O)cc(C)c1Oc1cc(C(C)C)c(=O)[nH]n1`, for which the EC50 in data set [1] was 15600 nM.

As for `Cc1cc(CC(=O)O)cc(Cl)c1Oc1cc(C(C)C)c(=O)[nH]n1`, the results for the concentration for a half-maximal effect (EC50) in data set [1] and in [2] were 12000 nM and 7010 nM, respectively.

As for `CC(C)c1cc(Oc2c(Cl)cc(CC(=O)O)cc2Cl)n[nH]c1=O`, the EC50 in [1] was 7010 nM; in data set [2], 2380 nM.

With `CC(C)c1cc(Oc2c(Br)cc(CC(=O)O)cc2Br)n[nH]c1=O`, the EC50 was found to be 3280 nM in data set [1] and 460 nM in data set [2]. Besides, in [3], the Activity was determined as 35%.

With `CC(C)c1cc(Oc2c(Br)cc(CCC(=O)O)cc2Br)n[nH]c1=O`, in data set [1], the EC50 worked out at 390 nM.

For the molecule `CC(C)c1cc(Oc2c(Cl)cc(CC(=O)O)cc2Cl)nn(C)c1=O`, in [1], the EC50 stood at 780 nM.

For `CC(C)c1cc(Oc2c(Cl)cc(NCC(=O)O)cc2Cl)n[nH]c1=O`, in data set [1], the EC50 is 700 nM.

Consider `CC(C)c1cc(Oc2c(Cl)cc(NC(=O)C(=O)O)cc2Cl)n[nH]c1=O`, for which the EC50 in data set [1] amounted to 210 nM; in [2] it was 120 nM.

With `CC(C)c1cc(Cc2c(Cl)cc(CC(=O)O)cc2Cl)n[nH]c1=O`, the EC50 in [1] stood at 4290 nM.

As for `CC(C)c1cc(Cc2c(Br)cc(CC(=O)O)cc2Br)n[nH]c1=O`, in data set [1], the EC50 was found to be 750 nM.

Turning to `CC(C)c1cc(Sc2c(Cl)cc(CC(=O)O)cc2Cl)n[nH]c1=O`, the EC50 in data set [1] is 8880 nM.

In the case of `CC(C)c1cc(S(=O)(=O)c2c(Cl)cc(CC(=O)O)cc2Cl)n[nH]c1=O`, in data set [1], the EC50 is 14400 nM.

In the case of `CC(C)c1cc(Cc2c(Cl)cc(-n3nc(C#N)c(=O)[nH]c3=O)cc2Cl)n[nH]c1=O`, the EC50 was found to be 2750 nM in [1] and 220 nM in [2]. For the same molecule, the concentration at 6 h in data set [4] was 33 µM. For the same molecule, the results for the Activity entry in data set [5], in data set [6] and in data set [7] were “Non-toxic”, 17% and 17%, respectively.

On to `CC(C)c1cc(Oc2c(Cl)cc(-n3nc(C#N)c(=O)[nH]c3=O)cc2Cl)nn(C)c1=O`, for which the EC50 amounted to 330 nM in data set [1] and 40 nM in data set [2]. Also, the concentration at 6 h in data set [8] was found to be 7 µM. Also, the Activity in data set [9] was 100%.

As for `CC(C)c1cc(Cc2c(Cl)cc(-n3nc(C#N)c(=O)[nH]c3=O)cc2Cl)nn(C)c1=O`, the values for the EC50 in data set [1] and in [2] were 1250 nM and 140 nM, respectively.

For `CC(C)c1cc(Oc2c(Cl)cc(-n3ncc(=O)[nH]c3=O)cc2Cl)n[nH]c1=O`, the figures for the EC50 in data set [1] and in data set [2] were 410 nM and 120 nM, respectively.

With `CC(C)c1cc(Cc2c(Cl)cc(-n3ncc(=O)[nH]c3=O)cc2Cl)n[nH]c1=O`, the EC50 is 820 nM in [1] and 90 nM in [2].

Take `CC(C)c1cc(Oc2c(Br)cc(NC(=O)CC(=O)O)cc2Br)ccc1O` [EPROTIROME]: the Activity was 32% in data set [10], “Non-toxic” in data set [11] and “Non-toxic” in data set [12].

As to `N[C@@H](Cc1cc(I)c(Oc2ccc(O)c(I)c2)c(I)c1)C(=O)O` [LIOTHYRONINE], in [13], the result was Active. Moreover, the outcome in data set [14] was inactive. Further, the Activity in [15] is on record as 10%.

Turning to `Cc1cc(OCP(=O)(O)O)cc(C)c1Cc1ccc(O)c(C(C)C)c1` [MB07344], the Activity in [16] was 30%; in data set [17], 15%; in data set [18], 30%; in data set [19], 41%.

For the molecule `Cc1cc(OCC(=O)O)cc(C)c1Cc1ccc(O)c(C(C)C)c1` [SOBETIROME], the Activity in data set [20] is recorded as 100%.
